Assays:
[1] = target: Chymotrypsinogen A (Bos taurus) (UniProt P00766); experiment: Time for which maximum percent inhibition persists was determined against alpha-chymotrypsin (17 nM); type: functional
How it was run: (§1)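 Enzyme incubated with excess lactone added from DMSO stock (final 10% DMSO); aliquots over 2 h diluted into substrate: chymotrypsin Suc-AAPF-pNA 315 µM, pH 7.2, 410 nm; t-PA Spectrozyme t-PA 0.2 mM, Tris-imidazole pH 8.4, 405 nm; HNE MeO-Suc-AAPV-pNA 150 µM, pH 7.4, 410 nm; plasmin Ts-GPK-pNA 157.4 µM, pH 7.8, 404 nm; thrombin Ts-GPR-pNA 75 µM, pH 8.0, 408 nm; trypsin Z-VGR-pNA 155 µM, pH 7.2, 404 nm. Activity given relative to a no-lactone control. Some runs used a 10-min substrate-free delay after dilution. ∞ means no recovery over 2 h.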

[2] = target: Chymotrypsinogen A (Bos taurus) (UniProt P00766); experiment: Time to reach maximum percent inhibition by the compound was determined against alpha-chymotrypsin (17 nM); type: functional
How it was run: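 α-Chymotrypsin with excess lactone (DMSO, 10% final) was sampled over 2 h into Suc-Ala-Ala-Pro-Phe-pNA (315 μM) in 0.2 M phosphate, pH 7.2. Absorbance at 410 nm gave the remaining activity versus a control without lactone. Minutes to maximal inhibition were taken.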

[3] = target: Chymotrypsinogen A (Bos taurus) (UniProt P00766); experiment: Maximum percent inhibition by the compound was determined against Chymotrypsinogen (17 nM); how it was run: as §1
[4] = target: T1, Neutrophil elastase (Homo sapiens) (UniProt P08246); experiment: Maximum percent inhibition by the compound was determined against human neutrophil elastase HNE(66 nM); how it was run: as §1
T1 sequence (whole entry): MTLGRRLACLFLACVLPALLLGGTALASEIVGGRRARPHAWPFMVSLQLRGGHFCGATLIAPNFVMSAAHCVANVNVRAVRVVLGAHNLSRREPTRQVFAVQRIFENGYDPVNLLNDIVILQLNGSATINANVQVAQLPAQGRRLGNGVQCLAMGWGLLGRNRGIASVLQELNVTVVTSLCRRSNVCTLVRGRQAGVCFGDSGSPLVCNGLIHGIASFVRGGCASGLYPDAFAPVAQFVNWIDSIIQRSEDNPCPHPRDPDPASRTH

[5] = target: T1, Neutrophil elastase (Homo sapiens); experiment: Time to reach maximum percent inhibition by the compound was determined against human neutrophil elastase HNE(66 nM); type: functional
How it was run: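 HNE was incubated with excess lactone in 10% final DMSO. Aliquots drawn during 2 h went into MeO-Suc-Ala-Ala-Pro-Val-pNA (150 μM) in 0.1 M phosphate, 0.5 M NaCl, pH 7.4, read at 410 nm. Activity was set relative to a lactone-free control, and the time (min) to peak inhibition was noted.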

[6] = target: Plasminogen (Homo sapiens) (UniProt P00747); experiment: Time to reach maximum percent inhibition by the compound was determined against plasmin(625 nM); type: functional
How it was run: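 Plasmin plus excess lactone (10% final DMSO) was sampled over 2 h into Ts-Gly-Pro-Lys-pNA (157.4 μM) in 0.05 M phosphate, pH 7.8. The slope at 404 nm, relative to an enzyme-only control, gave residual activity. Minutes needed to reach maximal inhibition were reported.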

[7] = target: Plasminogen (Homo sapiens) (UniProt P00747); experiment: Substrate binding constant against plasmin
How it was run: (§2)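 Competitive substrate assay: lactone (DMSO, final 10% v/v) and chromogenic substrate combined in buffer, enzyme added, absorbance followed to steady state. Turnover-corrected semilog plot gives kobs; I0 vs I0/kobs replot (eq 6) with separately determined Km yields Ki and ka. Where no burst was seen, Ki was estimated from Km(app) replots using 15-s initial velocities. Buffers and substrates as in incubation assay.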

[8] = target: Plasminogen (Homo sapiens) (UniProt P00747); experiment: Second order rate constant against plasmin; how it was run: as §2
[9] = target: Plasminogen (Homo sapiens) (UniProt P00747); experiment: Time for which maximum percent inhibition persists was determined against plasmin(625 nM); * =no enzyme activity was recovered over 2 h; type: functional; how it was run: as §1
[10] = target: Plasminogen (Homo sapiens) (UniProt P00747); experiment: Maximum percent inhibition by the compound was determined against plasmin(625 nM); how it was run: as §1
[11] = target: Plasminogen (Homo sapiens) (UniProt P00747); experiment: Acylation rate constant against plasmin; how it was run: as §2
[12] = target: Tissue-type plasminogen activator (Homo sapiens) (UniProt P00750); experiment: Maximum percent inhibition by the compound was determined against Tissue plasminogen activator (19.4 nM); how it was run: as §1
[13] = target: Tissue-type plasminogen activator (Homo sapiens) (UniProt P00750); experiment: Time for which maximum percent inhibition persists was determined against Tissue plasminogen activator (19.4 nM); type: functional; how it was run: as §1
[14] = target: Tissue-type plasminogen activator (Homo sapiens) (UniProt P00750); experiment: Time to reach maximum percent inhibition by the compound was determined against Tissue plasminogen activator (19.4 nM); type: functional
How it was run: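 Tissue plasminogen activator was exposed to excess lactone (10% final DMSO). Over 2 h, aliquots were diluted into Spectrozyme t-PA (0.2 mM) in Tris-imidazole, I 0.3, pH 8.4. Hydrolysis at 405 nm gave residual activity relative to an enzyme-only control. The time (min) to reach maximal percent inhibition was recorded.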

[15] = target: Prothrombin (Homo sapiens) (UniProt P00734); experiment: Time to reach maximum percent inhibition by the compound was determined against thrombin (1.93 nM); type: functional
How it was run: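 Thrombin was incubated with excess lactone (DMSO, 10% final). Aliquots over 2 h were diluted into Ts-Gly-Pro-Arg-pNA (75 μM) in 0.05 M phosphate, 0.01 M EDTA, 10 g/L PEG 8000, 10 mg/L aprotinin, pH 8.0, and read at 408 nm against a no-lactone control. Time to maximal inhibition was recorded.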

[16] = target: T2, Serine protease 1 (Bos taurus) (UniProt P00760); experiment: Substrate binding constant against trypsin; how it was run: as §2
T2 sequence (whole entry): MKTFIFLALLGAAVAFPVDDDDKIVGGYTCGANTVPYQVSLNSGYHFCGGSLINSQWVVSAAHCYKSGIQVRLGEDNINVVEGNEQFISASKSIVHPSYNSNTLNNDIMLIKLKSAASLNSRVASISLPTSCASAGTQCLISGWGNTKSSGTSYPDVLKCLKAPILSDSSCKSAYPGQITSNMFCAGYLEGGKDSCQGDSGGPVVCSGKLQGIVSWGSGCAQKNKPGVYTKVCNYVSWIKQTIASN

[17] = target: T2, Serine protease 1 (Bos taurus); experiment: Second order rate constant against trypsin; how it was run: as §2
[18] = target: T2, Serine protease 1 (Bos taurus); experiment: Time to reach maximum percent inhibition by the compound was determined against trypsin (14.6 nM); type: functional
How it was run: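 Trypsin was incubated with excess lactone added from DMSO stock (10% final DMSO). Aliquots taken over 2 h were diluted into Z-Val-Gly-Arg-pNA (155 μM) in 0.2 M phosphate, pH 7.2, and read at 404 nm. Activity came from the absorbance slope versus a no-lactone control. Reported are minutes to maximal inhibition and minutes it persisted; ∞ means no recovery within 2 h.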

[19] = target: T3, Urokinase-type plasminogen activator (Homo sapiens, UniProt P00749); experiment: Decylation rate constant against Urokinase-type plasminogen activator
[20] = target: Prothrombin (Homo sapiens) (UniProt P00734); experiment: Maximum percent inhibition by the compound was determined against thrombin (1.93 nM); how it was run: as §1
[21] = target: T2, Serine protease 1 (Bos taurus); experiment: Acylation rate constant against trypsin; how it was run: as §2
Serine protease 1 = target: T4, Serine protease 1 (Bos taurus, UniProt P00760); experiment: Decylation rate constant against trypsin
T4 sequence (P00760 whole entry): T2 sequence (whole entry)
How it was run: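 Trypsin incubated 30–45 min with excess lactone (same I0/E0 as incubation assay). Free inhibitor removed by two 1-h centrifugations at 0 °C. Activity recovery followed at room temperature against an inhibitor-free control carried through the same treatment; kd is the slope of ln remaining activity vs time. Substrate Z-Val-Gly-Arg-pNA 155 µM, 0.2 M phosphate pH 7.2, 404 nm.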

[22] = Ratio of initial inhibitor concentration to initial Chymotrypsinogen concentration
How it was run: (§3)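 Ratio I0/E0 of lactone to enzyme in the 2-h incubation assay; lactone added from DMSO stock to buffered enzyme (final 10% DMSO).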

[23] = Ratio of initial inhibitor concentration to initial HNE concentration; how it was run: as §3
[24] = Ratio of initial inhibitor concentration to initial Plasmin concentration; how it was run: as §3
[25] = Ratio of initial inhibitor concentration to initial t-PA concentration; how it was run: as §3
[26] = Ratio of initial inhibitor concentration to initial thrombin concentration; how it was run: as §3
[27] = Ratio of initial inhibitor concentration to initial trypsin concentration; how it was run: as §3
[28] = Ratio of initial inhibitor concentration to initial urokinase concentration; how it was run: as §3
[29] = target: T3, Urokinase-type plasminogen activator
[30] = target: T3, Urokinase-type plasminogen activator; remark: listed apart in the source
[31] = target: T3, Urokinase-type plasminogen activator; remark: listed apart in the source
[32] = target: T1, Neutrophil elastase (Homo sapiens); experiment: Time for which maximum percent inhibition persists was determined against human neutrophil elastase HNE(66 nM); type: functional; how it was run: as §1
[33] = target: Tissue-type plasminogen activator (Homo sapiens) (UniProt P00750); experiment: Maximum percent inhibition persists was determined against Tissue plasminogen activator (19.4 nM); how it was run: as §1
[34] = target: Prothrombin (Homo sapiens) (UniProt P00734); experiment: Time for which maximum percent inhibition persists was determined against thrombin (1.93 nM); type: functional; how it was run: as §1
[35] = target: T2, Serine protease 1 (Bos taurus); experiment: Maximum percent inhibition by the compound was determined against trypsin (14.6 nM); how it was run: as §1
[36] = target: T3, Urokinase-type plasminogen activator; experiment: Substrate binding constant against Urokinase

Sequence of Tissue-type plasminogen activator (Homo sapiens) (P00750 36-562 limits assumed): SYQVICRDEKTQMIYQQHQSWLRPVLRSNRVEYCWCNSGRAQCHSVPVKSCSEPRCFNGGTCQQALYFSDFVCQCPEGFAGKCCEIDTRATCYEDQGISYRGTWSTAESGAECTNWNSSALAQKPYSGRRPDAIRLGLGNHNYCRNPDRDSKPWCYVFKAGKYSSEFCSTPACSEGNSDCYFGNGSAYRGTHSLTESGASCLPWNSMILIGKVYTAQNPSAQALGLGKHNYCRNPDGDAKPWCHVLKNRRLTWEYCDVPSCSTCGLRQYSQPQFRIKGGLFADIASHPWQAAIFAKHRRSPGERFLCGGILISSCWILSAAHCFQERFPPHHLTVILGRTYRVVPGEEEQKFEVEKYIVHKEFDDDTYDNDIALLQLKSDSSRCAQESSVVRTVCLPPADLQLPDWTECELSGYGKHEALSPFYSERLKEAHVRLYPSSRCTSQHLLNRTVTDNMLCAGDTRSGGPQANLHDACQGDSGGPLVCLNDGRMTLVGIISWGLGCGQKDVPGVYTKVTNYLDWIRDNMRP
Sequence of Plasminogen (Homo sapiens) (P00747 97-580 limits assumed): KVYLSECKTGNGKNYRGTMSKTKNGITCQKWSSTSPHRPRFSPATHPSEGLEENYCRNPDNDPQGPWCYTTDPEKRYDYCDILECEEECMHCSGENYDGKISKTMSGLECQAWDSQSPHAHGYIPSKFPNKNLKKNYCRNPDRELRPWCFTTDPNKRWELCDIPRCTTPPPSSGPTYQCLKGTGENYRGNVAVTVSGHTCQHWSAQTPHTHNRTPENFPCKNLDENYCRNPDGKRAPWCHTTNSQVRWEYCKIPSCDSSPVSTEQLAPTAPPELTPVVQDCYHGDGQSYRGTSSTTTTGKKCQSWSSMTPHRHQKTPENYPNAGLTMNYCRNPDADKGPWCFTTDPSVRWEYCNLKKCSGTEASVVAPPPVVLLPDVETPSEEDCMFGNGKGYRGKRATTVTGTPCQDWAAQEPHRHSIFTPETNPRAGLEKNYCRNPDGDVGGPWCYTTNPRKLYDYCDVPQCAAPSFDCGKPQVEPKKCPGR
Sequence of Plasminogen (Homo sapiens) (P00747 581-810 limits assumed): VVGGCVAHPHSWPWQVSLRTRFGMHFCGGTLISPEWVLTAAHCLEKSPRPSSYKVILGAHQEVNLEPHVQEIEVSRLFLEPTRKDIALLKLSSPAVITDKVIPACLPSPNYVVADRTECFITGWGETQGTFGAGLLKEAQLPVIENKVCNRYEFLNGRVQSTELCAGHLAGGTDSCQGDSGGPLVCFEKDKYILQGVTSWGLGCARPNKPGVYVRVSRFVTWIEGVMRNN

TIME [1] [h] | TIME [2] [h] | inhibition [3] [%] | inhibition [4] [%] | TIME [5] [h] | TIME [6] [h] | Ks [7] [µM] | Rate [8] [ka/Ks] | TIME [9] | inhibition [10] [%] | Ka [11] [min⁻¹] | TIME [13] [h] | TIME [14] [h] | TIME [15] [h] | Rate [17] [ka/Ks] | inhibition [20] [%] | Ka [21] [min⁻¹] | Kd (Serine protease 1) [s⁻¹] | Ratio [22] [Io/Eo] | Ratio [23] [Io/Eo] | Compound | also measured
0.75 | 0 | 34 | 27 | 0.5 | 0 | 63.7 | 1.5 | No enzyme activity | 79 | 97 | 0.5 | 0.25 | 0.25 | 10 | 40 | 91 | 3.3e-05 | 118 | 36 | C=C1CC(c2ccc(NC(=N)N)cc2)CC(=O)O1 (stereo not given) | inhibition [12]: 24%; Ks [16]: 9.4 µM; TIME [18]: 0.333 h; Kd [19]: 0.00015 s⁻¹; Ratio [24]: 16 Io/Eo; Ratio [25]: 100 Io/Eo; Ratio [26]: 518 Io/Eo; Ratio [27]: 86 Io/Eo; Ratio [28]: 50 Io/Eo; Ks [29]: 0.12 µM; Rate [30]: 2 ka/Ks; Ka [31]: 0.24 min⁻¹
0.25 | 0 | 47 | 67 | 0.25 | 1 | 11 | 0.9 | No enzyme activity | 97 | 11 | 0.25 | 0 | 1.5 | 0.13 | 38 | 0.54 | 0.00033 | 118 | 36 | N=C(N)Nc1ccc(C2CC(=O)O/C(=C/I)C2)cc1 (stereo not given) | TIME [32]: 0.25 h; inhibition [33]: 22%; TIME [34]: 0 h; inhibition [35]: 99%; Ratio [24]: 16 Io/Eo; Ratio [25]: 100 Io/Eo; Ratio [26]: 518 Io/Eo; Ratio [27]: 86 Io/Eo; Ratio [28]: 50 Io/Eo; Ks [29]: 7.83 µM; Rate [30]: 0.33 ka/Ks; Ka [31]: 2.61 min⁻¹; Ks [36]: 7.83 µM
